Values after ≈ are worked out from the molar mass of the structure shown. Active and inactive are the calls of the source. The rule behind the calls is not given here.
Experiments:
[1] = Inhibition of human ATP synthase mediated ATP production at 100 nM
Procedure, shortened: (§1)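 OVCAR3 cells were grown in DMEM with 10% FBS and penicillin-streptomycin. Isolated mitochondria (250 μg/ml) and sonicated submitochondrial particles without outer membrane (150 μg/ml) were incubated 1 h at 25°C with compound and an ADP-regenerating system. ATP formed was quantified spectrophotometrically from glucose-6-phosphate oxidation with NADP+. Controls were DCCD 5 μM and oligomycin 1 μM.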

[2] = molecular target: T1, Putative uncharacterized protein atpE (Mycolicibacterium smegmatis, UniProt Q5TIX5); assay: Inhibition of Mycobacterium smegmatis MC2 155 ATP synthase subunit c-mediated ATP production at 100 nM
Procedure, shortened: (§2)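 Inverted membrane vesicles from M. smegmatis mc²155 incubated with compound at 25°C for 1 h with an ADP-regenerating system. ATP formed was quantified spectrophotometrically by following glucose-6-phosphate oxidation with NADP+. Controls were DCCD (100 μM) and oligomycin (1 μM). IC50 taken from the concentration-response of ATP synthesis.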

[3] = test system: Mycolicibacterium smegmatis; assay: Antimicrobial activity against Mycobacterium smegmatis; format: functional
OVCAR-3 [4] = assay: Inhibition of ATP synthase mediated ATP production in human OVCAR3 cells at 1 uM; format: cell-based; procedure, shortened: as §1
Bos taurus [5] = species: Bos taurus; assay: Inhibition of ATP synthase in bovine heart mitochondria assessed as inhibition of oxygen consumption; conditions: concentration not given here
Procedure, shortened: (§3)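 Mitochondria freshly isolated from M18 mouse liver or bovine heart. Oxygen was read by Clark electrode at 37°C in 20 mM Tris-HCl pH 7.3, 85 mM KCl, 5 mM KH2PO4, 2.3 mM MgCl2, 25 mM creatine and 25 mM phosphocreatine, with an ADP-regenerating system. Succinate energised the membrane; rotenone blocked complex I. Inhibition was taken as the fall in state III O2 rate. Oligomycin 0.6 μM served as control. Mean±SD of three independent experiments.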

[6] = test system: Mycobacterium tuberculosis; assay: Antimicrobial activity against Mycobacterium tuberculosis; format: functional
OVCAR-3 [7] = assay: Inhibition of ATP synthase mediated ATP production in human OVCAR3 cells; format: cell-based; procedure, shortened: as §1
[8] = molecular target: T1, Putative uncharacterized protein atpE; assay: Inhibition of Mycobacterium smegmatis MC2 155 ATP synthase subunit c-mediated ATP production; procedure, shortened: as §2
Mus musculus [9] = species: Mus musculus; assay: Inhibition of ATP synthase in M18 mouse liver mitochondria assessed as effect on oxygen consumption at 175 uM; procedure, shortened: as §3
Bos taurus [10] = species: Bos taurus; assay: Inhibition of ATP synthase in bovine heart mitochondria assessed as effect on oxygen consumption at 175 uM; procedure, shortened: as §3
OVCAR-3 [11] = assay: Inhibition of ATP synthase mediated ATP production in human OVCAR3 cells at 5 uM; format: cell-based; procedure, shortened: as §1
OVCAR-3 [12] = assay: Inhibition of ATP synthase mediated ATP production in human OVCAR3 cells at 200 uM; format: cell-based; procedure, shortened: as §1
Mus musculus [13] = species: Mus musculus; assay: Inhibition of ATP synthase in M18 mouse liver mitochondria assessed as inhibition of oxygen consumption; procedure, shortened: as §3

T1 sequence (Q5TIX5 whole entry): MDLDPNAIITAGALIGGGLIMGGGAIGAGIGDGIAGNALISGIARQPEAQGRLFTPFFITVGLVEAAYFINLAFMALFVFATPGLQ

SMILES: COc1nc2ccc(Br)cc2cc1[C@@H](c1ccccc1)[C@@](O)(CCN(C)C)c1cccc2ccccc12 [BEDAQUILINE]
- IC50 [1]: > 200 µM
- IC50 [2]: 0.01 µM
- MIC [3]: 0.015 µM (≈ 0.00833 µg/mL)
- inhibition (OVCAR-3 [4]): > 90%
- inhibition (Bos taurus [5]): > 50%
- MIC [6]: 0.03 µM (≈ 0.0167 µg/mL)
- inhibition (OVCAR-3 [7]): inactive
- IC50 [8]: 0.01 µM
- inhibition (Mus musculus [9]): inactive
- inhibition (Bos taurus [10]): inactive
- inhibition (OVCAR-3 [11]): > 90%
- inhibition (OVCAR-3 [12]): 35%
- inhibition (Mus musculus [13]): > 80%
